Published values gathered from unrelated publications.
Compare with care: the assays were run in different laboratories.
Read-out: cell growth or viability

Nc1nc2ccc(-c3c/c(=N\c4ccccc4NC(=O)CCN4CCOCC4)c4ccccc4o3)cc2o1
inhibition (MDA-MB-231; CCK-8; 1 µM): -0.02%

O=C(Nc1ccccc1)Nc1ccc(Oc2nc3ccccc3n3cnnc23)cc1
viability (MDA-MB-231; MTT; 25 µM; 24 h): 70.1%

NCC(=O)Nc1ccccc1/N=c1\cc(-c2ccc3c(c2)OCO3)oc2ccccc12
inhibition (MDA-MB-231; CCK-8; 1 µM): 12.4%

O=C(Nc1ccc(Oc2nc3ccccc3n3cnnc23)cc1)Nc1cccc(Cl)c1
viability (MDA-MB-231; MTT; 50 µM; 24 h): 41.2%

C[C@H](N)C(=O)Nc1ccccc1/N=c1\cc(-c2ccc3c(c2)OCO3)oc2ccccc12
inhibition (MDA-MB-231; CCK-8; 1 µM): 7.31%

COc1cc(C(=O)c2nc(-c3cccc4cc[nH]c34)c[nH]2)cc(OC)c1OC
IC50 (A-375; MTS; 72 h): 0.0205 µM

COc1cccc2c1C(=O)c1c(O)c3c(c(O)c1C2=O)C[C@@](O)(C(=O)CO)C[C@@H]3O[C@H]1C[C@H](N)[C@H](O)[C@H](C)O1
IC50 (HS27; CCK-8; 72 h): 0.109 µM

C=C1C[C@@]23CC[C@H]4[C@@](C)(CCC[C@@]4(C)C(=O)O)[C@@H]2CC[C@@H]1C3
IC50 (MRC5; MTT; 75 h): 99.2 µM

NCCC(=O)Nc1ccccc1/N=c1\cc(-c2ccc3nc(N)oc3c2)oc2ccccc12
inhibition (MDA-MB-231; CCK-8; 1 µM): 68.6%

Cn1nnc2c(C(N)=O)ncn2c1=O
IC50 (human Astrocyte; MTT): 2080 µM

COc1cc(C(=O)c2nc(-c3ccsc3)c[nH]2)cc(OC)c1OC
IC50 (A-375; MTS; 72 h): 0.0432 µM

CCCCC(=O)Nc1ccc(-c2ccc3ncn(CCC)c(=O)c3c2)cn1
IC50 (MRC5; CCK-8; 72 h): 0.48 µM

COc1cc(C(=O)c2nc(-c3cccc4[nH]ccc34)c[nH]2)cc2c1OCO2
IC50 (A-375; MTS; 72 h): 0.0051 µM

O=C(Nc1ccccc1/N=c1\cc(-c2ccc3c(c2)OCO3)oc2ccccc12)N1CCOCC1
inhibition (MDA-MB-231; CCK-8; 1 µM): -4.28%

CN(C)c1cccc(Nc2nc(-c3ccncc3)nc3c2CNCC3)c1
IC50 (A-375; MTT): 88.8 µM

COc1cc(C(=O)c2nc(-c3cccc4c3CCN4)c[nH]2)cc(OC)c1OC
IC50 (A-375; MTS; 72 h): 0.022 µM

O=C(Nc1ccc(Cl)cc1)Nc1ccc(Oc2nc3ccccc3n3cnnc23)cc1
viability (MDA-MB-231; MTT; 25 µM; 24 h): 77.3%

O=C(Nc1ccccc1/N=c1\cc(-c2ccc3c(c2)OCCO3)oc2cc(F)ccc12)N1CCOCC1
inhibition (MDA-MB-231; CCK-8; 1 µM): 8.63%

Cc1nc(Nc2ncc(C(=O)Nc3c(C)cccc3Cl)s2)cc(N2CC[C@H](O)C2)n1
inhibition (SU-DHL-1; ATP luminescence; 10 µM; 72 h): 11%

Nc1ccccc1/N=c1\cc(-c2ccc3c(c2)OCO3)oc2ccccc12
inhibition (MDA-MB-231; CCK-8; 1 µM): 2.58%

COc1cc(C(=O)c2nc(-c3cccc4c3CC(=O)N4)c[nH]2)cc(OC)c1OC
IC50 (A-375; MTS; 72 h): 0.0275 µM

COc1cccc(NC(=O)Nc2ccc(Oc3nc4ccccc4n4cnnc34)cc2)c1
viability (MDA-MB-231; MTT; 50 µM; 24 h): 32.4%

COc1cc(C(=O)c2nc(-c3ccncc3)c[nH]2)cc(OC)c1OC
IC50 (A-375; MTS; 72 h): > 1 µM

CNC(=O)c1cc(Oc2ccc(NC(=O)Nc3ccc(Cl)c(C(F)(F)F)c3)cc2)ccn1
viability (MDA-MB-231; MTT; 50 µM; 24 h): 16.7%
